From ChEMBL document CHEMBL1152649, “Synthesis, cytotoxicity and human telomerase inhibition activities of a series of 1,2-heteroannelated anthraquinones and anthra[1,2-d]imidazole-6,11-dione homologues” (2009)

Legend:
Type in all cases: functional
[1] = tested on: T47D; assay: Growth inhibition of human T47D cells
Summary of the method: (§1)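 Assayed in the NCI 60 human cancer cell line panel under the Developmental Therapeutics Program protocol. For each line, dose–response curves were plotted against log10 drug concentration. In the one-dose screen at 10^-5 M, growth was given as percent of untreated control cells, and mean graph midpoint values were averaged.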

[2] = tested on: HCT-116; assay: Growth inhibition of human HCT116 cells
Summary of the method: (§2)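 NCI 60 cancer cell line screen run per the Developmental Therapeutics Program protocol. Dose–response curves were plotted against log10 drug concentration for each cell line within its subpanel, and mean graph midpoint values were calculated.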

[3] = tested on: NCI-H460; assay: Growth inhibition of human NCI-H460 cells; summary of the method: as §2
[4] = tested on: OVCAR-4; assay: Growth inhibition of human OVCAR4 cells; summary of the method: as §2
[5] = tested on: NCI-H522; assay: Growth inhibition of human NCI-H522 cells; summary of the method: as §2
[6] = tested on: NCI-H23; assay: Growth inhibition of human NCI-H23 cells; summary of the method: as §2
[7] = tested on: HCC 2998; assay: Growth inhibition of human HCC2998 cells; summary of the method: as §2
[8] = Growth inhibition of human […] cells; summary of the method: as §1
[9] = tested on: UO-31; assay: Growth inhibition of human UO31 cells; summary of the method: as §1
[10] = tested on: OVCAR-5; assay: Growth inhibition of human OVCAR5 cells; summary of the method: as §2
[11] = tested on: HCT-15; assay: Growth inhibition of human HCT15 cells; summary of the method: as §2
[12] = tested on: HT-29; assay: Growth inhibition of human HT-29 cells; summary of the method: as §2
[13] = tested on: NCI-H226; assay: Growth inhibition of human NCI-H226 cells; summary of the method: as §2
[14] = tested on: SK-OV-3; assay: Growth inhibition of human SKOV3 cells; summary of the method: as §1
[15] = tested on: PC-3; assay: Growth inhibition of human PC3 cells; summary of the method: as §1
[16] = tested on: DU-145; assay: Growth inhibition of human DU145 cells; summary of the method: as §2
[17] = tested on: SW-620; assay: Growth inhibition of human SW620 cells; summary of the method: as §1
[18] = tested on: EKVX; assay: Growth inhibition of human EKVX cells; summary of the method: as §2
[19] = tested on: LOX IMVI; assay: Growth inhibition of human LOXIMVI cells; summary of the method: as §2
[20] = tested on: Malme-3M; assay: Growth inhibition of human MALME-3M cells; summary of the method: as §2
[21] = tested on: IGROV-1; assay: Antiproliferative activity against human IGROV1 cells assessed as cell growth at 10 uM; settings: read-out: Activity
Summary of the method: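 NCI 60 cell line panel, single-dose screen (10^-5 M) run by the developmental therapeutics program protocol. Results are given as growth percent of treated cells relative to untreated control cells for each line.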

[22] = tested on: UACC-62; assay: Growth inhibition of human UACC62 cells; summary of the method: as §1
[23] = tested on: UACC-257; assay: Growth inhibition of human UACC257 cells; summary of the method: as §1
[24] = tested on: SK-MEL-5; assay: Growth inhibition of human SK-MEL-5 cells; summary of the method: as §1
[25] = tested on: M14; assay: Growth inhibition of human M14 cells; summary of the method: as §2
[26] = tested on: HOP-62; assay: Growth inhibition of human HOP62 cells; summary of the method: as §2
[27] = tested on: SF-295; assay: Growth inhibition of human SF295 cells; summary of the method: as §1
[28] = tested on: HL-60(TB); assay: Growth inhibition of human HL-60(TB) cells
Summary of the method: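 NCI 60-cell-line panel run under the Developmental Therapeutics Program protocol. Dose-response curves are plotted against log10 drug concentration for each cell line within its subpanel, and GI50 is read from these curves.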

[29] = tested on: SF-539; assay: Growth inhibition of human SF539 cells; summary of the method: as §1
[30] = tested on: A549; assay: Growth inhibition of human A549 cells; summary of the method: as §2
[31] = tested on: HOP-92; assay: Growth inhibition of human HOP92 cells; summary of the method: as §2
[32] = tested on: RXF 393; assay: Growth inhibition of human RXF393 cells; summary of the method: as §1
[33] = tested on: SK-MEL-2; assay: Growth inhibition of human SK-MEL-2 cells; summary of the method: as §1
[34] = tested on: MDA-MB-231; assay: Growth inhibition of human MDA-MB-231 cells; summary of the method: as §2
[35] = tested on: CCRF-CEM; assay: Growth inhibition of human CCRF-CEM cells; summary of the method: as §2
[36] = tested on: U-251; assay: Growth inhibition of human U251 cells; summary of the method: as §1
[37] = read-out: LC50 (the source's name)

O=C1c2ccccc2C(=O)c2c1ccc1nccnc21
GI50 [1]: 12.6 µM | LC50 [1]: > 100 µM | TGI [1]: 75.1 µM | GI50 [2]: 12.3 µM | TGI [2]: > 100 µM | CC50 [2, 37]: > 100 µM | GI50 [3]: 2.01 µM | TGI [3]: 26.9 µM | CC50 [3, 37]: > 100 µM | GI50 [4]: 10.5 µM | TGI [4]: > 100 µM | CC50 [4, 37]: > 100 µM | GI50 [5]: 4.64 µM | TGI [5]: 32.5 µM | CC50 [5, 37]: > 100 µM | GI50 [6]: 12 µM | TGI [6]: 70.3 µM | CC50 [6, 37]: > 100 µM | GI50 [7]: 1.4 µM | TGI [7]: 83.5 µM | CC50 [7, 37]: > 100 µM | GI50 [8]: 1.61 µM | TGI [8]: > 100 µM | CC50 [8, 37]: > 100 µM | GI50 [9]: 3.02 µM | TGI [9]: 85.9 µM | CC50 [9, 37]: > 100 µM | GI50 [10]: 29.3 µM | TGI [10]: > 100 µM | CC50 [10, 37]: > 100 µM | GI50 [11]: 4.63 µM | TGI [11]: 84.3 µM | CC50 [11, 37]: > 100 µM | GI50 [12]: 7.01 µM | TGI [12]: > 100 µM | CC50 [12, 37]: > 100 µM | GI50 [13]: 16.6 µM | TGI [13]: 95.2 µM | CC50 [13, 37]: > 100 µM | GI50 [14]: 6.95 µM | TGI [14]: > 100 µM | CC50 [14, 37]: > 100 µM | TGI [15]: > 100 µM | CC50 [15, 37]: > 100 µM | GI50 [16]: 11.4 µM | TGI [16]: 34.3 µM | CC50 [16, 37]: > 100 µM | GI50 [17]: 1.71 µM | TGI [17]: 30.8 µM | CC50 [17, 37]: > 100 µM | GI50 [18]: 3.45 µM | TGI [18]: 72.1 µM | CC50 [18, 37]: > 100 µM | GI50 [19]: 4.2 µM | TGI [19]: 38.9 µM | CC50 [19, 37]: > 100 µM | GI50 [20]: 4.48 µM | TGI [20]: 20.7 µM | CC50 [20, 37]: 70.8 µM | growth at 10 µM [21]: 3.44% | GI50 [22]: 13.3 µM | TGI [22]: 56.1 µM | CC50 [22, 37]: > 100 µM | GI50 [23]: 13 µM | TGI [23]: 68.3 µM | CC50 [23, 37]: > 100 µM | GI50 [24]: 3.93 µM | TGI [24]: 17.1 µM | CC50 [24, 37]: 44.4 µM | GI50 [25]: 5.14 µM | TGI [25]: > 100 µM | CC50 [25, 37]: > 100 µM | GI50 [26]: 5.64 µM | TGI [26]: > 100 µM | CC50 [26, 37]: > 100 µM | GI50 [27]: 4.35 µM | TGI [27]: 32.3 µM | CC50 [27, 37]: > 100 µM | GI50 [28]: 0.68 µM | TGI [28]: 11.5 µM | CC50 [28, 37]: 83.7 µM | GI50 [29]: 2.18 µM | TGI [29]: 53.7 µM | CC50 [29, 37]: > 100 µM | GI50 [30]: 4.53 µM | TGI [30]: > 100 µM | CC50 [30, 37]: > 100 µM | GI50 [31]: 22.5 µM | TGI [31]: > 100 µM | CC50 [31, 37]: > 100 µM | GI50 [32]: 6.43 µM | TGI [32]: > 100 µM | CC50 [32, 37]: > 100 µM | GI50 [33]: 12.7 µM | TGI [33]: 55.9 µM | CC50 [33, 37]: > 100 µM | GI50 [34]: 19.1 µM | LC50 (concentration killing 50% of cells) [34]: > 100 µM | TGI [34]: > 100 µM | GI50 [35]: 2.46 µM | TGI [35]: > 100 µM | CC50 [35, 37]: > 100 µM | GI50 [36]: 5.38 µM | TGI [36]: 42.9 µM | CC50 [36, 37]: > 100 µM

O=C1c2ccccc2C(=O)c2c1ccc1nc(-c3ccc4c(c3)OCO4)[nH]c21
growth at 10 µM [21]: 93.3%
